Residual activity, IC50 and GI50 data for three compounds are collected here from ChEMBL document CHEMBL1136991, “Novel potent BRAF inhibitors: toward 1 nM compounds through optimization of the central phenyl ring” (J Med Chem, 2009).

Assay [1] has as its target T1, Aurora kinase C (Homo sapiens) (UniProt Q9UQB9).
T1 sequence (whole entry): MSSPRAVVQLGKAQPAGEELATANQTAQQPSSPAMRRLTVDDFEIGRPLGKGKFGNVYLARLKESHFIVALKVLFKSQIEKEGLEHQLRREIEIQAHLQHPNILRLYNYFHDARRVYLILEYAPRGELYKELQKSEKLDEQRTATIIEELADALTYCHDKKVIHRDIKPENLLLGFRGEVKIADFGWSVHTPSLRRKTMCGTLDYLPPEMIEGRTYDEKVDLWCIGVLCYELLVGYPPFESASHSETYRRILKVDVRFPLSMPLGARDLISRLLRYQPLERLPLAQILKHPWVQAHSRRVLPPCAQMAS
The assay is described as follows: Inhibition of Aurora C at 1 uM relative to control.

Assay [2] addresses RAC-alpha serine/threonine-protein kinase (Homo sapiens) (UniProt P31749). Put plainly: Inhibition of PKBalpha at 1 uM relative to control.
The nature of assay [3]: Inhibition of PKA at 1 uM relative to control.
The target of assay [4] is Mitogen-activated protein kinase 14 (Homo sapiens) (UniProt Q16539). Put plainly: Inhibition of p38alpha at 1 uM relative to control.
Mitogen-activated protein kinase 14 (Homo sapiens), sequence (Q16539 whole entry): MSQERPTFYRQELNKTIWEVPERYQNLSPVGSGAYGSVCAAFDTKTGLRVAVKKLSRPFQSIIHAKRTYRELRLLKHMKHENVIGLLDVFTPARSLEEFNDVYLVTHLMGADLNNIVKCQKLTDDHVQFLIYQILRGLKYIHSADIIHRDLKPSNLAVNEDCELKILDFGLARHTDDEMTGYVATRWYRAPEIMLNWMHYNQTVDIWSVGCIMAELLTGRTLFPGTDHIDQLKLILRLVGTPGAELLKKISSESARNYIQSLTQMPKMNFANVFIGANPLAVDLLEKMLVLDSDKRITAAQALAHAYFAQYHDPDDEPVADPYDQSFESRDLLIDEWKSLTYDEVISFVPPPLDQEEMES
Assay [5] deals with T2, Serine/threonine-protein kinase D1 (Homo sapiens) (UniProt Q15139).
T2 sequence (whole entry): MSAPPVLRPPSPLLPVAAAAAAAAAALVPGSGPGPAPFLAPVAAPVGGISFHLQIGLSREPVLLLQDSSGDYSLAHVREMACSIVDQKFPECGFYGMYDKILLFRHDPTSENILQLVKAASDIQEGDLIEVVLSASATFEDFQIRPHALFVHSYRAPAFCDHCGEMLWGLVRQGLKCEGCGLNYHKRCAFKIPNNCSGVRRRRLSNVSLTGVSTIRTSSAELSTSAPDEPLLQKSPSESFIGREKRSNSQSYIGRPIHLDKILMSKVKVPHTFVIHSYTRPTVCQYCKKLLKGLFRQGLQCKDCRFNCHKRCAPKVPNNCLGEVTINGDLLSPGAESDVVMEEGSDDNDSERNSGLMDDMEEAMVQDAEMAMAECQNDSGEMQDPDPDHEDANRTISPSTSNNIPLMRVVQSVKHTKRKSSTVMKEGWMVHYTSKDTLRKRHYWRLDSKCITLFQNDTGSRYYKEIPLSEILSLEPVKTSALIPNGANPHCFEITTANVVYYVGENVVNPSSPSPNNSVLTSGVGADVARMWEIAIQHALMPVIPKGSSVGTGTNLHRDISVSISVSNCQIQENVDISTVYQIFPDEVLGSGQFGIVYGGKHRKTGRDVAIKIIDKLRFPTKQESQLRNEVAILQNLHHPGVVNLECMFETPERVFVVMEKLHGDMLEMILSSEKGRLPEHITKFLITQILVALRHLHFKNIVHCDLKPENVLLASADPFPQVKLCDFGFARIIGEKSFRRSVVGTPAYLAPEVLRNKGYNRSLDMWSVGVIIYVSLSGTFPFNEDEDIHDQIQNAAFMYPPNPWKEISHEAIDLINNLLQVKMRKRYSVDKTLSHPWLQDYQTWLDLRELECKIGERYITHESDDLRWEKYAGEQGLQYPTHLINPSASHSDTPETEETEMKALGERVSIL
Put plainly: Inhibition of PKD1 at 1 uM relative to control.

Assay [6] is described as follows: Inhibition of CK1 at 1 uM relative to control.
The target of assay [7] is Serine/threonine-protein kinase pim-2 (Homo sapiens) (UniProt Q9P1W9). The assay is described as follows: Inhibition of PIM2 at 1 uM relative to control.
Serine/threonine-protein kinase pim-2 (Homo sapiens), sequence (Q9P1W9 whole entry, looked up): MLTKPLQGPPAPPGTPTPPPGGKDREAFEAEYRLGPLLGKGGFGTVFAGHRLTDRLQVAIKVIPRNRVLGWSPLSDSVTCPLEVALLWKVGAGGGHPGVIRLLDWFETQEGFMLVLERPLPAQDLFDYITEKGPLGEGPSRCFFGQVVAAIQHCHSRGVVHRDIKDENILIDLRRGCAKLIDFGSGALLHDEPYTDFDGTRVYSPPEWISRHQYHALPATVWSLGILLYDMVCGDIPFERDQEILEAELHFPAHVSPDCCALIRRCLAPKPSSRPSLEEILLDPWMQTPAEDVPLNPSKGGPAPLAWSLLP
Assay [8] deals with T3, Serine/threonine-protein kinase B-raf (Homo sapiens, UniProt P15056, V600E). The assay is described as follows: Inhibition of BRAF V600E mutant-mediated ERK phosphorylation in human WM266.4 cells. The assay is classed as cell-based. The essentials:
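Cellular pathway read-out: ERK phosphorylation (pERK) was measured in WM266.4 melanoma cells and reported as an IC50.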

Assay [9] addresses Mitogen-activated protein kinase 3 (Homo sapiens) (UniProt P27361). The assay is described as follows: Inhibition of ERK1 at 1 uM relative to control.
The target in assay [10] is T4, Mitogen-activated protein kinase 12 (Homo sapiens) (UniProt P53778).
T4 sequence (whole entry): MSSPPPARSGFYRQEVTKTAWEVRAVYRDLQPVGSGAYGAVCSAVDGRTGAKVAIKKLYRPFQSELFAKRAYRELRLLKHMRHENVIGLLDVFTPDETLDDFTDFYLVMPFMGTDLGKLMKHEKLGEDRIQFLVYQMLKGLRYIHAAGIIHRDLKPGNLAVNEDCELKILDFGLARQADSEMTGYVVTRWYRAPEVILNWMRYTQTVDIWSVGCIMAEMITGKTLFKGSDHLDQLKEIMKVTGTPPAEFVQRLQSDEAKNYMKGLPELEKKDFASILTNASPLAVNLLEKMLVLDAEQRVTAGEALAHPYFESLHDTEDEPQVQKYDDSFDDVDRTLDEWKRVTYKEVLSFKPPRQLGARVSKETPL
The assay is described as follows: Inhibition of p38-gamma at 1 uM relative to control.

Assay [11] has as its target Serine/threonine-protein kinase PLK1 (Homo sapiens) (UniProt P53350). The assay is described as follows: Inhibition of PLK1 at 1 uM relative to control.
Assay [12] has as its target Ribosomal protein S6 kinase beta-1 (Homo sapiens) (UniProt P23443). The assay is described as follows: Inhibition of S6K1 at 1 uM relative to control.
Assay [13] can be described thus: Inhibition of PHK at 1 uM relative to control.
Assay [14] addresses Ribosomal protein S6 kinase alpha-5 (Homo sapiens) (UniProt O75582). Put plainly: Inhibition of MSK1 at 1 uM relative to control.
Assay [15] has as its target MAP kinase-activated protein kinase 2 (Homo sapiens) (UniProt P49137). The assay is described as follows: Inhibition of MAPKAP-K2 at 1 uM relative to control.
Assay [16] has as its target Myosin light chain kinase, smooth muscle (Homo sapiens) (UniProt Q15746). The assay is described as follows: Inhibition of smooth muscle MLCK at 1 uM relative to control. Conditions: Muscle tissue. The assay is classed as tissue-based.
The target in assay [17] is Dual specificity tyrosine-phosphorylation-regulated kinase 1A (Homo sapiens) (UniProt Q13627). Put plainly: Inhibition of DYRK1A at 1 uM relative to control.
Assay [18] addresses Serine/threonine-protein kinase pim-3 (Homo sapiens) (UniProt Q86V86). The assay is described as follows: Inhibition of PIM3 at 1 uM relative to control.
The target in assay [19] is T3, Serine/threonine-protein kinase B-raf. Put plainly: Inhibition of BRAF V600E mutant. In outline: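 Purified, isolated V600E BRAF enzyme assayed in vitro; potency reported as IC50.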
Assay [20] can be described thus: Growth inhibition of human WM266.4 cells expressing BRAF V600E mutant after 5 days by SRB assay. Conditions: WM 266-4, 120 h. The assay is classed as functional. The essentials: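 WM266.4 human melanoma cells, which are driven by mutant BRAF, were assayed for proliferation by sulforhodamine B (SRB) staining; the value is a GI50.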
A general note: In SRB staining, fixed cells bind dye roughly in proportion to their protein.

The target in assay [21] is Mitogen-activated protein kinase 11 (Homo sapiens) (UniProt Q15759). The assay is described as follows: Inhibition of p38beta at 1 uM relative to control.
Mitogen-activated protein kinase 11 (Homo sapiens), sequence (Q15759 whole entry): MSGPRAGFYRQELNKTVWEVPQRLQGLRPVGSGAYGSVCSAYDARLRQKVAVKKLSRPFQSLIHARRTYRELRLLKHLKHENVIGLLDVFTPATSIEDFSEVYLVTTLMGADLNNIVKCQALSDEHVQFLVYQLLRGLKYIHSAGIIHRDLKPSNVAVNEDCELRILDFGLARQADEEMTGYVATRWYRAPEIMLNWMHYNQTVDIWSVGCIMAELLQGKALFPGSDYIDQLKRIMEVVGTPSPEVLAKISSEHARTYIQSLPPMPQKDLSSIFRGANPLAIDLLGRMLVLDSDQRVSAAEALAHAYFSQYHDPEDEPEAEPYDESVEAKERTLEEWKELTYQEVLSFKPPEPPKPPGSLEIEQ
The target of assay [22] is Cyclin-dependent kinase 2 (Homo sapiens) (UniProt P24941). Put plainly: Inhibition of CDK2/cyclin A at 1 uM relative to control.

Mitogen-activated protein kinase 3 (Homo sapiens), sequence (P27361 whole entry): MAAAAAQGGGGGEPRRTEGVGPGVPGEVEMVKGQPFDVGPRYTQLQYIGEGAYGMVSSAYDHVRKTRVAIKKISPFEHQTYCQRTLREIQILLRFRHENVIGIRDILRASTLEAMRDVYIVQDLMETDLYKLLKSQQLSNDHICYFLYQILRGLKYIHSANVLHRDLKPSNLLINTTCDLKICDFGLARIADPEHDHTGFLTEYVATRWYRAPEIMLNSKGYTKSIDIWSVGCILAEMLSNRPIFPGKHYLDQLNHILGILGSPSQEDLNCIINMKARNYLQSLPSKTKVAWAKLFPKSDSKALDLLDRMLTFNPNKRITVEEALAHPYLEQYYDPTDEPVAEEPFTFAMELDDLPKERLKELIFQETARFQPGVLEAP
Ribosomal protein S6 kinase alpha-5 (Homo sapiens), sequence (O75582 whole entry, looked up): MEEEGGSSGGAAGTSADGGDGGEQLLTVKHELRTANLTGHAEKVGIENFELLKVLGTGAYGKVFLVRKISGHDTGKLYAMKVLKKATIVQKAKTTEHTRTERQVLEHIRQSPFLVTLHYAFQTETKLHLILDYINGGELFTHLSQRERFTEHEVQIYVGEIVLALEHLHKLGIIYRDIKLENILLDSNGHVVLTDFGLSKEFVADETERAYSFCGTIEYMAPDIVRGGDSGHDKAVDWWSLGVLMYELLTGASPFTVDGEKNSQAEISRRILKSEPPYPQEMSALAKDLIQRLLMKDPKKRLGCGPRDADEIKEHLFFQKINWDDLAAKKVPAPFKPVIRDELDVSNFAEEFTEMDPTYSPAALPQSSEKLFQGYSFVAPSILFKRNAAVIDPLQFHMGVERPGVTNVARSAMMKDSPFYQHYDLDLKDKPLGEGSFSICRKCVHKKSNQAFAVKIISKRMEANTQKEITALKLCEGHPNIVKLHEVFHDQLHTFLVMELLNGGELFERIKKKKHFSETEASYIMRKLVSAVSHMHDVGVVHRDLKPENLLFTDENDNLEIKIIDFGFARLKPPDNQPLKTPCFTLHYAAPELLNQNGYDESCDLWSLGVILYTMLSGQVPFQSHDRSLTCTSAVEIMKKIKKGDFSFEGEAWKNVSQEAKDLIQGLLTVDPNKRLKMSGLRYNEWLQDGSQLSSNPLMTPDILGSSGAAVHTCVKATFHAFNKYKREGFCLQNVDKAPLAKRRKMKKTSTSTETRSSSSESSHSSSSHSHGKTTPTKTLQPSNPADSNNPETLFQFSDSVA
T3 sequence (P15056 2-766 V600E limits assumed): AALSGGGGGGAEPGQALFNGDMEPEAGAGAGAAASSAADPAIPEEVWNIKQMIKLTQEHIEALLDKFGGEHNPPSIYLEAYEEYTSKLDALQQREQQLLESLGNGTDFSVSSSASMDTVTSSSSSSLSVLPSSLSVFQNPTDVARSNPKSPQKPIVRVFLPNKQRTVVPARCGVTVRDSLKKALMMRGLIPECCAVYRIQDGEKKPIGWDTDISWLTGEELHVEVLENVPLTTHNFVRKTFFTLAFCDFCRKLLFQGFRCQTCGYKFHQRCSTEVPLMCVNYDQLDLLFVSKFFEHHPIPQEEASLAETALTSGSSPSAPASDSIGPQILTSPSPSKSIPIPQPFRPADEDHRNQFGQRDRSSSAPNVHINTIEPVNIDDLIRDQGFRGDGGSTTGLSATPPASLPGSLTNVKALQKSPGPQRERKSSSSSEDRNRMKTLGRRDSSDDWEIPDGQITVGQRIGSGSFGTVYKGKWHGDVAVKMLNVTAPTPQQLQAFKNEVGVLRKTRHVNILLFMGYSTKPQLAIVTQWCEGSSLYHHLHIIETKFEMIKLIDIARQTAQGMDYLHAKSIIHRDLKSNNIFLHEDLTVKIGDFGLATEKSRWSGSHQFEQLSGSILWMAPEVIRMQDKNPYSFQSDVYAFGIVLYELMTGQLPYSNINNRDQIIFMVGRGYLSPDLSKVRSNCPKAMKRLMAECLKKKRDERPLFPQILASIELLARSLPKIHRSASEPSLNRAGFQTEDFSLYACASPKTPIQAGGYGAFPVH
RAC-alpha serine/threonine-protein kinase (Homo sapiens), sequence (P31749 whole entry): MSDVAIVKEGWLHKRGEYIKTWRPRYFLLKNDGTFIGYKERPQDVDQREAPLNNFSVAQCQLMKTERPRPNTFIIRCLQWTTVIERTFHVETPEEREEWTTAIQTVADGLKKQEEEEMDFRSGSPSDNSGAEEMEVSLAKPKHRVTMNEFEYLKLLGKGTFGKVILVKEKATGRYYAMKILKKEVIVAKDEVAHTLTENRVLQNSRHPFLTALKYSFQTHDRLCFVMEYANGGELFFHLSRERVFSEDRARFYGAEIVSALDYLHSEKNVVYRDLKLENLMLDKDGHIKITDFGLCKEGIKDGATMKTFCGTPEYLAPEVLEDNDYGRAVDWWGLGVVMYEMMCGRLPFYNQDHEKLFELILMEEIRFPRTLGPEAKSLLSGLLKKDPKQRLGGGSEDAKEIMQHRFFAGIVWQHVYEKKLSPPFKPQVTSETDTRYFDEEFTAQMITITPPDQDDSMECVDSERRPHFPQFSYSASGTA
MAP kinase-activated protein kinase 2 (Homo sapiens), sequence (P49137 whole entry, looked up): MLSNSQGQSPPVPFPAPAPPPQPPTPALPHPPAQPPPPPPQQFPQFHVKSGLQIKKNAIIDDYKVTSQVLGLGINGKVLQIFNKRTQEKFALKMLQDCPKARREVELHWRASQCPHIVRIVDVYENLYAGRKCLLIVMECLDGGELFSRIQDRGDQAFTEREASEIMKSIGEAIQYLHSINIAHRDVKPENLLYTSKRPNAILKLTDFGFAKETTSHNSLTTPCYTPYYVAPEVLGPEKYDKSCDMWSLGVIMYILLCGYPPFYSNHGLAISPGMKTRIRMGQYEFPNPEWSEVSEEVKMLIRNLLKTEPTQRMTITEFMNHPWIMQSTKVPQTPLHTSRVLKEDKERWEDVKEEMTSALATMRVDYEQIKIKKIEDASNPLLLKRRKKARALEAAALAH
Serine/threonine-protein kinase PLK1 (Homo sapiens), sequence (P53350 whole entry): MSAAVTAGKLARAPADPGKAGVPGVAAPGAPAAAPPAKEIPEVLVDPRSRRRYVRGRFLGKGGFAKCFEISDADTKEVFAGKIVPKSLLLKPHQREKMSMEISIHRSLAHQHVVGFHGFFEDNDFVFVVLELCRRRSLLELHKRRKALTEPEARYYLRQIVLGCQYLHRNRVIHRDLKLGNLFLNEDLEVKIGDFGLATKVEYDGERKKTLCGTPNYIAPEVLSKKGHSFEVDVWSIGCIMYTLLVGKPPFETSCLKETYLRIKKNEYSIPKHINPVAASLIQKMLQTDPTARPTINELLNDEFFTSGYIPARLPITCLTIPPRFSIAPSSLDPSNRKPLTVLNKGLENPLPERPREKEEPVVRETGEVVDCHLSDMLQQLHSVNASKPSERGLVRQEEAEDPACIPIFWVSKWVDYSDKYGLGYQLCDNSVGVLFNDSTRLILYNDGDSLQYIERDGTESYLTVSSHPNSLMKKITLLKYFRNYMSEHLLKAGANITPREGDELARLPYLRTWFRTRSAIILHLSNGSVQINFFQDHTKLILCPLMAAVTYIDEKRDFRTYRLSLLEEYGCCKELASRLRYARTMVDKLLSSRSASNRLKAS

For orientation: IC50 means the point on the concentration scale where inhibition reaches its midpoint. A higher IC50 goes with lower potency. One may read the GI50 as the concentration at which growth is held to half of that of the control. Read a low GI50 as more potent growth inhibition. For the compound `O=C(Nc1cc(C(F)(F)F)ccc1F)Nc1ccc(Oc2ccnc3[nH]c(=O)[nH]c23)c2ccccc12`, the residual activity is under 25% in [1]; 100% in [2]; 75% in assay [3]; 100% in assay [4]; 75% in assay [5]; 100% in assay [6]. Further, the residual activity in [7] was 100%; in assay [9], 100%; in assay [10], 50%; in [11], 100%; in assay [12] it was 75%; in [13], 100%. Also, the residual activity in [14] is 75%; in assay [15], 100%; in assay [16], 100%; in assay [17], 100%; in assay [18], 100%; in assay [21] it was under 25%. For the same compound, the residual activity in assay [22] turned out to be 100%. Besides, the results for the IC50 in assay [8] and in assay [19] were 214 nM and 37 nM, respectively. This compound showed a GI50 in [20] of 290 nM.
As for `CSc1cc(Oc2ccnc3[nH]c(=O)[nH]c23)ccc1NC(=O)Nc1cccc(C(F)(F)F)c1`, the residual activity was 50% in assay [1]; 100% in [2]; 100% in assay [3]; under 25% in [4]; 75% in assay [5]; 75% in assay [6]. The residual activity amounted to 100% in assay [7]; 100% in assay [9]; 50% in [10]; 100% in assay [11]; 100% in [12]; 100% in assay [13]. Besides, the residual activity in assay [14] was 100%; in [15] it was 100%; in assay [16], 100%; in assay [17], 100%; in assay [18], 100%; in [21], under 25%. This compound came in with a residual activity in [22] of 100%. In addition, the IC50 in assay [8] amounted to 1300 nM; in [19], 1 nM. The compound further yielded a GI50 in assay [20] of 1060 nM.
Turning to `CC(C)(C)c1cccc(NC(=O)Nc2ccc(Oc3ccnc4[nH]c(=O)[nH]c34)c3ccccc23)c1`, the residual activity is 75% in assay [1]; 75% in assay [2]; 75% in [3]; under 25% in assay [4]; 75% in assay [5]; 75% in assay [6]. Besides, the residual activity in [7] was 100%; in assay [9], 100%; in assay [10], under 25%; in [11], 75%; in assay [12], 100%; in assay [13], 75%. For the same compound, the residual activity in [14] is 75%; in [15], 75%; in [16], 75%; in assay [17] it was 100%; in [18], 75%; in [21], under 25%. In [22], this compound came in with a residual activity of 100%. Moreover, the 50% inhibitory concentration (IC50) was 19300 nM in assay [8] and 79 nM in assay [19]. Also, the 50% growth inhibitory concentration (GI50) in [20] was determined as 3900 nM.
